In brackets after ≈: the same amount, converted by molar mass.
Experiments:
[1] = Cmax in rat at 60 mg/kg, ip; type: ADME, organism-based; design: dose 60 mg/kg, route intraperitoneal; settings: in vivo
Outline: (§1)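 Naive rats got a single ip dose of 60 mg/kg, formulated in multisol (propylene glycol:alcohol:water for injection, 5:1:4). Plasma concentration–time profiles were followed, and PK parameters (t1/2, CL/F, Vz/F, AUC, Cmax, tmax, MRT) were derived from them.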

Mus musculus [2] = assay: Teratogenicity in SWV/Fnn mouse assessed as resorption at 141 mg/kg, ip on day 8.5 of gestation (reference value: 6.3 %); type: toxicity, organism-based; design: dose 141 mg/kg, route intraperitoneal; settings: in vivo
Mus musculus [3] = assay: Teratogenicity in SWV/Fnn mouse assessed as live fetuses at 141 mg/kg, ip on day 8.5 of gestation (reference value: 93.7 %); type: toxicity, organism-based; design: dose 141 mg/kg, route intraperitoneal; settings: in vivo
[4] = Neurotoxicity in ip dosed albino Sprague-Dawley rat assessed as minimal motor impairment after 0.25 to 0.5 hrs; type: toxicity, organism-based; settings: in vivo
Outline: (§2)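 Each test was run at the previously determined time to peak effect: 0.25–0.5 h after ip dosing, or 0.5–1 h after oral dosing. Groups of 4–8 animals received various doses until at least two points fell between 0% and 100% protection or minimal toxicity.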

[5] = Apparent clearance in rat at 60 mg/kg, ip; type: ADME, organism-based; design: dose 60 mg/kg, route intraperitoneal; settings: in vivo; outline: as §1
Hippocampus [6] = assay: Protection against kainic acid-induced spontaneous electrographic seizures in combined medial entorhinal cortex hippocampal brain slices of albino Sprague-Dawley rat assessed as burst rate at 100 uM after 1 week relative to control; type: functional
Outline: (§3)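 Rat brain slices showing spontaneous bursting were exposed to 100 μM compound. Burst rate and burst duration were expressed as % of control ± SEM.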

Mus musculus [7] = assay: Teratogenicity in SWV/Fnn mouse assessed as normal fetuses at 141 mg/kg, ip on day 8.5 of gestation (reference value: 100 %); type: toxicity, organism-based; design: dose 141 mg/kg, route intraperitoneal; settings: in vivo
Mus musculus [8] = assay: Teratogenicity in SWV/Fnn mouse assessed as fetuses with neural tube defects at 141 mg/kg, ip on day 8.5 of gestation relative to vehicle-treated control; type: toxicity, organism-based; design: dose 141 mg/kg, route intraperitoneal; settings: in vivo
Mus musculus [9] = assay: Teratogenicity in SWV/Fnn mouse assessed as resorption at 283 mg/kg, ip on day 8.5 of gestation (reference value: 6.3 %); type: toxicity, organism-based; design: dose 283 mg/kg, route intraperitoneal; settings: in vivo
[10] = Neurotoxicity in ip dosed albino CF1 mouse assessed as minimal motor impairment after 0.25 to 0.5 hrs; type: toxicity, organism-based; settings: in vivo; outline: as §2
[11] = AUC in rat at 60 mg/kg, ip; type: ADME, organism-based; design: dose 60 mg/kg, route intraperitoneal; settings: plasma; outline: as §1
Mus musculus [12] = assay: Anticonvulsant activity in ip dosed albino CF1 mouse assessed as protection against maximal electroshock-induced seizures after 0.25 to 0.5 hrs; type: functional; outline: as §2
Rattus norvegicus [13] = assay: Anticonvulsant activity in po dosed albino Sprague-Dawley rat assessed as protection against maximal electroshock-induced seizures after 0.5 to 1 hr; type: functional; outline: as §2
Hippocampus [14] = assay: Protection against kainic acid-induced spontaneous electrographic seizures in combined medial entorhinal cortex hippocampal brain slices of albino Sprague-Dawley rat assessed as burst duration at 100 uM after 1 week relative to control; type: functional; outline: as §3
[15] = Mean residence time in rat at 60 mg/kg, ip; type: ADME, organism-based; design: dose 60 mg/kg, route intraperitoneal; settings: in vivo; outline: as §1
[16] = Neurotoxicity in po dosed albino Sprague-Dawley rat assessed as minimal motor impairment after 0.5 to 1 hr; type: toxicity, organism-based; settings: in vivo; outline: as §2
Mus musculus [17] = assay: Teratogenicity in SWV/Fnn mouse assessed as fetuses with neural tube defects at 283 mg/kg, ip on day 8.5 of gestation relative to vehicle-treated control; type: toxicity, organism-based; design: dose 283 mg/kg, route intraperitoneal; settings: in vivo
Rattus norvegicus [18] = assay: Anticonvulsant activity in ip dosed albino Sprague-Dawley rat assessed as protection against pilocarpine-induced behavioral seizures administered 30 mins post seizure measured after 0.25 to 0.5 hrs; type: functional
Outline: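 Status epilepticus was induced in rats with lithium–pilocarpine. Compound was given ip 30 min after the first observed stage 3 or greater motor seizure. The read-out was prevention of further convulsive seizures across various doses in groups of 4–8 rats.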

Rattus norvegicus [19] = assay: Anticonvulsant activity in ip dosed albino Sprague-Dawley rat assessed as protection against subcutaneous metrazol-induced seizures after 0.25 to 0.5 hrs; type: functional; outline: as §2
Mus musculus [20] = assay: Anticonvulsant activity in ip dosed albino CF1 mouse assessed as protection against 32 mA-current- for 3 secs induced seizures after 0.25 to 0.5 hrs by 6Hz psychomotor seizure test; type: functional; outline: as §2
Mus musculus [21] = assay: Anticonvulsant activity in ip dosed albino CF1 mouse assessed as protection against 44 mA-current- for 3 secs induced seizures after 0.25 to 0.5 hrs by 6Hz psychomotor seizure test; type: functional; outline: as §2
Mus musculus [22] = assay: Teratogenicity in SWV/Fnn mouse assessed as normal fetuses at 283 mg/kg, ip on day 8.5 of gestation (reference value: 100 %); type: toxicity, organism-based; design: dose 283 mg/kg, route intraperitoneal; settings: in vivo
Mus musculus [23] = assay: Teratogenicity in SWV/Fnn mouse assessed as live fetuses at 283 mg/kg, ip on day 8.5 of gestation (reference value: 93.7 %); type: toxicity, organism-based; design: dose 283 mg/kg, route intraperitoneal; settings: in vivo
Mus musculus [24] = assay: Anticonvulsant activity in ip dosed albino CF1 mouse assessed as protection against subcutaneous metrazol-induced seizures after 0.25 to 0.5 hrs; type: functional; settings: albino CF1, 0.5 h; outline: as §2
[25] = Apparent volume of distribution […] in rat at 60 mg/kg, ip; type: ADME, organism-based; design: dose 60 mg/kg, route intraperitoneal; settings: in vivo, read-out: Vz/F; outline: as §1
[26] = Tmax in rat at 60 mg/kg, ip; type: ADME, organism-based; design: dose 60 mg/kg, route intraperitoneal; settings: in vivo; outline: as §1
[27] = Terminal half life in rat at 60 mg/kg, ip; type: ADME, organism-based; design: dose 60 mg/kg, route intraperitoneal; settings: in vivo, read-out: beta t1/2 (converted); outline: as §1
Mus musculus [28] = assay: Teratogenicity in SWV/Fnn mouse assessed as resorption at 301 mg/kg, ip on day 8.5 of gestation (reference value: 6.3 %); type: toxicity, organism-based; design: dose 301 mg/kg, route intraperitoneal; settings: in vivo
Mus musculus [29] = assay: Teratogenicity in SWV/Fnn mouse assessed as normal fetuses at 301 mg/kg, ip on day 8.5 of gestation (reference value: 100 %); type: toxicity, organism-based; design: dose 301 mg/kg, route intraperitoneal; settings: in vivo
Mus musculus [30] = assay: Teratogenicity in SWV/Fnn mouse assessed as resorption at 181 mg/kg, ip on day 8.5 of gestation (reference value: 6.3 %); type: toxicity, organism-based; design: dose 181 mg/kg, route intraperitoneal; settings: in vivo
Mus musculus [31] = assay: Teratogenicity in SWV/Fnn mouse assessed as live fetuses at 181 mg/kg, ip on day 8.5 of gestation (reference value: 93.7 %); type: toxicity, organism-based; design: dose 181 mg/kg, route intraperitoneal; settings: in vivo
Mus musculus [32] = assay: Teratogenicity in SWV/Fnn mouse assessed as normal fetuses at 181 mg/kg, ip on day 8.5 of gestation (reference value: 100 %); type: toxicity, organism-based; design: dose 181 mg/kg, route intraperitoneal; settings: in vivo
Mus musculus [33] = assay: Teratogenicity in SWV/Fnn mouse assessed as fetuses with neural tube defects at 181 mg/kg, ip on day 8.5 of gestation relative to vehicle-treated control; type: toxicity, organism-based; design: dose 181 mg/kg, route intraperitoneal; settings: in vivo
[34] = Solubility of the compound in 5:1:4 solution of propylene glycol, alcohol and water; type: physicochemical
[35] = Solubility of the compound in water; type: physicochemical

| Compound | Cmax [1] [µg/mL] | Activity (Mus musculus [2]) [%] | Activity (Mus musculus [3]) [%] | CL/F [5] [L/h/kg] | Activity (Hippocampus [6]) [%] | Activity (Mus musculus [7]) [%] | Activity (Mus musculus [8]) [%] | Activity (Mus musculus [9]) [%] | TD50 [10] [mg/kg] | AUC [11] [µg·h/mL] | ED50 (Rattus norvegicus [13]) [mg/kg] | Activity (Hippocampus [14]) [%] | MRT [15] [h] | TD50 [16] [mg/kg] | Activity (Mus musculus [17]) [%] | ED50 (Rattus norvegicus [18]) [mg/kg] | ED50 (Mus musculus [20]) [mg/kg] | ED50 (Mus musculus [21]) [mg/kg] | Activity (Mus musculus [22]) [%] | Activity (Mus musculus [23]) [%] | further results |
| --- | --- | --- | --- | --- | --- | --- | --- | --- | --- | --- | --- | --- | --- | --- | --- | --- | --- | --- | --- | --- | --- |
| CCC[C@H](C(N)=O)[C@@H](C)CC | 21.7 | 5.8 | 94.2 | 1.8 | 109 | 100 | 0 | 7.5 | 126 | 32.9 | 48 | 45 | 1.8 | 124 | 0 | 94 | 27 | 59 | 100 | 92.5 | TD50 [4]: 34 mg/kg; ED50 (Mus musculus [12]): 75 mg/kg; ED50 (Rattus norvegicus [19]): 14 mg/kg; ED50 (Mus musculus [24]): 69 mg/kg; Vd/F [25]: 3.9 L/kg; Tmax [26]: 0.5 h; half-life [27]: 1.5 h |
| CCCC(CCC)C(=O)[O-].[Na+] [VALPROATE SODIUM] |  |  |  |  |  |  |  |  |  |  |  |  |  |  |  |  |  |  |  |  | Activity (Mus musculus [28]): 13.6%; Activity (Mus musculus [29]): 99%; Activity (Mus musculus [30]): 7.7%; Activity (Mus musculus [31]): 92.3%; Activity (Mus musculus [32]): 100%; Activity (Mus musculus [33]): 0% |
| CCC[C@@H](C(N)=O)[C@@H](C)CC [(2R,3S)-SEC-BUTYLPROPYLACETAMIDE] | 5.3 | 8.4 | 91.6 | 3.9 | 97 | 100 | 0 | 6.5 | 67 | 15.2 | 72 | 78 | 2.2 | 79 | 0 | 135 | 29 | 51 | 100 | 93.5 | TD50 [4]: 41 mg/kg; ED50 (Mus musculus [12]): 95 mg/kg; ED50 (Rattus norvegicus [19]): 15 mg/kg; ED50 (Mus musculus [24]): 93 mg/kg; Vd/F [25]: 7.2 L/kg; Tmax [26]: 1 h; half-life [27]: 1.3 h |
| CCCC(C(N)=O)C(C)CC (racemic) | 14.1 | 7.5 | 92.5 | 1.8 | 76 | 93 | 0 | 13.4 | 88 | 31.3 | 29 | 145 | 1.8 | 131 | 0 | 84 | 27 | 45 | 87 | 86.6 | TD50 [4]: 49 mg/kg; ED50 (Mus musculus [12]): 71 mg/kg; ED50 (Rattus norvegicus [19]): 21 mg/kg; solubility [34]: 27 mg/mL (≈ 172 mM); solubility [35]: 1.5 mg/mL (≈ 9.54 mM); ED50 (Mus musculus [24]): 62 mg/kg; Vd/F [25]: 3 L/kg; Tmax [26]: 0.75 h; half-life [27]: 1.1 h |
| CCC[C@@H](C(N)=O)[C@H](C)CC [(2R,3R)-SEC-BUTYLPROPYLACETAMIDE] | 18 | 7.5 | 92.5 | 2.2 | 77 | 100 | 0 | 22.9 | 94 | 26.4 | 79 | 94 | 1.5 | 102 | 5.4 | 98 | 38 | 52 | 94.6 | 77.1 | TD50 [4]: 34 mg/kg; ED50 (Mus musculus [12]): 70 mg/kg; ED50 (Rattus norvegicus [19]): 15 mg/kg; ED50 (Mus musculus [24]): 53 mg/kg; Vd/F [25]: 3.6 L/kg; Tmax [26]: 0.5 h; half-life [27]: 1.1 h |
| CCC[C@H](C(N)=O)[C@H](C)CC [(2S,3R)-SEC-BUTYLPROPYLACETAMIDE] | 8 | 7.4 | 92.6 | 4.6 | 91 | 100 | 0 | 9.4 | > 75 | 12.6 | 106 | 90 | 1.5 | 105 | 0 | > 130 | 27 | < 100 | 100 | 90.6 | Vd/F [25]: 6.3 L/kg; Tmax [26]: 0.5 h; half-life [27]: 0.95 h |

Reference: ChEMBL document CHEMBL2417510, “Stereoselective pharmacodynamic and pharmacokinetic analysis of sec-Butylpropylacetamide (SPD), a new CNS-active derivative of valproic acid with unique activity against status epilepticus” (J Med Chem, 2013)
